Experimental data collected from several papers.
Target: cAMP-dependent protein kinase catalytic subunit alpha (PRKACA, Homo sapiens, UniProt P17612)

| Compound | test | setting | measurement | value |
| --- | --- | --- | --- | --- |
| COc1cc(/C=C/C(=O)CC(=O)/C=C/c2ccc(O)c(OC)c2)ccc1O | enzyme activity, inhibitor | 1 µM | activity vs control | 94% |
| NS(=O)(=O)c1cc(NC(=O)Cc2ccccc2)ccc1Oc1cccc(Cl)c1 | cell-free assay, competition with immobilised ligand | 1 µM | remaining binding | 94% |
| Cn1c2c(Cl)c(Cl)ccc2c2cc(N)[nH]c(=O)c21 | thermal stability, DSF | 10 µM | ΔTm | 0.1 °C |
| COc1ccnn2ncc(-c3ccnc(N(C)C)n3)c12 | cell-free assay | 1 µM | remaining signal | 100% |
| Cn1c2c(c3ccc(Cl)c(Cl)c31)C(C#N)C(C)(C)NC2=O (stereo not drawn) | thermal stability, DSF | 10 µM | ΔTm | 0.4 °C |
| CN(C)CC#Cc1ccc(OCCCc2sc(N3CCc4cccc(C(=O)Nc5nc6ccccc6s5)c4C3)nc2C(=O)O)c(F)c1 | cell-free assay, competition with immobilised ligand | 1 µM | remaining binding | 89% |
| COc1cc2ncnc(Nc3ccc(Oc4ccccc4)c(C)c3C)c2cc1OC | enzyme activity, inhibitor | 1 µM | inhibition | 4% |
| CN1CC(Oc2cnc(C#N)cc2-c2ccn3nc(NC(=O)C4CC4)cc3c2)C1 | enzyme activity, inhibitor | 1 µM | inhibition | 7% |
| CCN(CC)CCNC(=O)c1c(C)[nH]c(/C=C2\C(=O)Nc3ccc(F)cc32)c1C | enzyme activity, inhibitor | 0.3 µM | inhibition | 11% |
| CC(C)(O)[C@H]1CC[C@H](Nc2ccc3ncc(-c4cccc(C(F)(F)F)c4)n3n2)CC1 | enzyme activity, inhibitor | 1 µM | remaining activity | 99.4% |
| C=CC(=O)Nc1cc(Nc2nccc(Nc3cc(Cl)c(F)cc3C(C)(C)O)n2)c(OC)cc1N1CC[C@@H](N(C)C)C1 | enzyme activity, inhibitor | 1 µM | inhibition | 7% |
| O=C(Nc1cnn(-c2csc(C(=O)NC3COC3)c2)c1)Nc1ccccc1Cl | enzyme activity, inhibitor | 5 µM | remaining activity | 99.8% |
| FC(F)(F)Oc1cccc(-c2cnc3ccc(-c4ccncc4)nn23)c1 | enzyme activity, inhibitor, radiometric | 1 µM | activity vs control | 95% |
| CN(C)C1CCN(CC#Cc2nn(C3CCCC3)c3nc(NCc4ccccc4)ncc23)C1 (stereo not drawn) | enzyme activity, inhibitor, FRET | 1 µM | inhibition | 6% |
| O=C1NC(=O)c2cc(Nc3ccc(F)cc3)c(Nc3ccc(F)cc3)cc21 | cell-free assay, inhibitor | 0.5 µM | remaining signal | 94.5% |
| CC1=C(C#N)[C@@H](c2ccc3[nH]nc(C)c3c2)C(C#N)=C(c2ccc(Cl)cc2)N1 | cell-free assay, competition with immobilised ligand | 1 µM | remaining binding | 96.7% |
| CCN(CC)c1ccc(C2=NNC(=O)CC2C)cc1[N+](=O)[O-] (stereo not drawn) | enzyme activity, inhibitor | 10 µM | remaining activity | 100% |
| CCOC(=O)c1cc2cc(-c3cc(C(=O)NCc4ccc(C(=O)O)cc4)nn3C)ccc2[nH]1 | cell-free assay, competition with immobilised ligand | 0.1 µM | remaining binding | 85% |
| CC(C)(C)C(=O)c1sc(NC2CCCCC2)nc1N | enzyme activity, inhibitor | 10 µM | remaining activity | 106% |
| Cc1cc(NC(=O)c2cccc(S(F)(F)(F)(F)F)c2)cc(-n2ccn3nc(-c4cccnc4)cc23)c1 | cell-free assay, competition with immobilised ligand | 1 µM | remaining binding | 100% |
| Cn1c2c(c3ccccc31)C(C#N)C(C)(C)NC2=O (stereo not drawn) | thermal stability, DSF | 10 µM | ΔTm | 0.2 °C |

| Compound | test | setting | measurement | value |
| --- | --- | --- | --- | --- |
| O=C(CSc1nc2nccnc2c(=O)n1CCc1ccccc1)Nc1nccs1 | enzyme activity, inhibitor | 10 µM | inhibition | 6% |
| Cc1ccc(NC(=O)c2ccc(CN3CCN(C)CC3)cc2)cc1Nc1nccc(-c2cccnc2)n1 | enzyme activity, inhibitor | 0.5 µM | activity vs control | 95.4% |
| Cc1ccc(-n2nc(C(C)(C)C)cc2NC(=O)Nc2ccc(OCCN3CCOCC3)c3ccccc23)cc1 | enzyme activity, inhibitor | 10 µM | inhibition | 6% |
| O=C(Nc1cnn(-c2csc(C(=O)NC3COC3)c2)c1)Nc1c(F)cccc1Cl | enzyme activity, inhibitor | 5 µM | remaining activity | 108% |
| COc1cc(Nc2cnc(C#N)c(O[C@H](C)CN(C)C)n2)ncc1-c1cnn(C)c1 | enzyme activity, inhibitor, radiometric | 1 µM | remaining activity | 104% |
| C[C@@H](N)[C@H]1CC[C@H](C(=O)Nc2ccncc2)CC1 | cell-free assay, inhibitor | 0.5 µM | remaining signal | 97.8% |
| Oc1cccc(-c2nc(N3CCOCC3)c3oc4ncccc4c3n2)c1 | enzyme activity, inhibitor | 10 µM | remaining activity | 100% |
| CC1=C(C#N)C(c2ccc3c(c2)c(NC(=O)c2ccccc2C)nn3C)C(C#N)=C(C)N1 | cell-free assay, competition with immobilised ligand | 1 µM | remaining binding | 77% |
| FC(F)c1nc2ccccc2n1-c1nc(N2CCOCC2)nc(N2CCOCC2)n1 | enzyme activity, inhibitor | 10 µM | remaining activity | 76% |
| CS(=O)(=O)N1CCCC(NC(=O)[C@H](CCC2CCCCC2)NC(=O)c2ccc(CNC(=O)c3cnc4ccccn34)cc2)C1 (stereo partly drawn) | cell-free assay, competition with immobilised ligand | 0.1 µM | remaining binding | 100% |
| CCCOc1ccc(OC)c(F)c1C(=O)c1ccc(C(=O)N[C@@H]2CNC[C@H]2NC(=O)c2ccc3[nH]ncc3c2)cc1 | enzyme activity, inhibitor | 10 µM | remaining activity | 1% |
| CCCS(=O)(=O)Nc1ccc(F)c(C(=O)c2c[nH]c3ncc(-c4ccc(Cl)cc4)cc23)c1F | enzyme activity, inhibitor | 1 µM | inhibition | < 10% |
| CC(C)(C)c1nc2c(s1)c1nc(N)ncc1c1ccc(NS(=O)(=O)c3c(F)cccc3F)c(F)c12 | enzyme activity, inhibitor, radiometric | 1 µM | remaining activity | 104% |
| CN(c1nccc(-c2cnn3ncccc23)n1)C1CC1 | cell-free assay | 1 µM | remaining signal | 100% |
| COc1cc2ncnc(Nc3ccc(F)c(Cl)c3)c2cc1OCCCN1CCOCC1 | cell-free assay | 0.5 µM | remaining signal | 96.3% |
| CC(=O)C1=C(C)N(c2cccc(C(F)(F)F)c2)C(=O)N[C@@H]1c1ccc(C#N)nc1 | cell-free assay, competition with immobilised ligand | 1 µM | remaining binding | 92.3% |
| Cc1ccc(Nc2nccc(N(C)c3ccc4c(C)n(C)nc4c3)n2)cc1S(N)(=O)=O | enzyme activity, inhibitor | 0.3 µM | inhibition | 6% |
| CC1(C)NC(=O)c2[nH]c3c(Cl)c(Cl)ccc3c2C1C#N (stereo not drawn) | thermal stability, DSF | 10 µM | ΔTm | 1 °C |
| Cn1cnc(Br)c1C1=CN(c2ncnc3[nH]cnc23)CCS1 | enzyme activity, inhibitor, radiometric | 2 µM | inhibition | 90.2% |
| CC(C)c1ccc(NC(=O)c2cccs2)c(-c2nc3ccccc3[nH]c2=O)c1 | enzyme activity, inhibitor | 1 µM | activity vs control | 108% |
| Cn1c2c(Cl)c(Cl)ccc2c2cc[nH]c(=O)c21 | thermal stability, DSF | 10 µM | ΔTm | 0.8 °C |
